Legend:
Assay type in all cases: functional
UACC-257 = test: Growth inhibition of human UACC257 cells incubated for 48 hrs by sulforhodamine B assay; details: UACC-257, 48 h
Outline: (§1)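 NCI-60 screen run at NCI. Cells grown in RPMI medium with 5% FBS and 2 mM L-glutamine, plated at 5,000–40,000 cells/well, and preincubated 24 h at 37 °C. Time-zero plates were TCA-fixed. Compounds came from DMSO stocks and were tested at five concentrations from 10^-4 to 10^-8 M for 48 h. Cells were then TCA-fixed, stained with 0.4% SRB, and OD read at 515 nm. GI50 is the concentration giving a 50% reduction in net protein increase versus control.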

NCI-H23 = test: Growth inhibition of human NCI-H23 cells incubated for 48 hrs by sulforhodamine B assay; details: NCI-H23, 48 h
Outline: (§2)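 NCI-60 screen. Compounds were dosed at five concentrations spanning 10^-4 to 10^-8 M for 48 h at 37 °C. Cells were TCA-fixed, stained with 0.4% SRB and read at 515 nm against time-zero and vehicle controls. GI50 is the concentration giving a 50% reduction in net protein increase.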

CCRF-CEM = test: Growth inhibition of human CCRF-CEM cells incubated for 48 hrs by sulforhodamine B assay; outline: as §2
SK-OV-3 = test: Growth inhibition of human SKOV3 cells incubated for 48 hrs by sulforhodamine B assay; details: SK-OV-3, 48 h; outline: as §2
HL-60(TB) = test: Growth inhibition of human HL-60(TB) cells incubated for 48 hrs by sulforhodamine B assay; details: HL-60, 48 h
Outline: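 Performed at NCI's 60-line screen. Cells grown in RPMI with 5% FBS and 2 mM L-glutamine, plated 5,000–40,000 cells/well and incubated 24 h at 37 °C before compound addition. DMSO stocks were diluted in medium with gentamicin, and five concentrations spanning 10^-4 to 10^-8 M were tested. Exposure was 48 h. Cells were fixed with TCA, stained with SRB, and read at 515 nm. GI50 taken from log dose-response curves as 50% reduction in net protein increase versus control.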

MOLT-4 = test: Growth inhibition of human MOLT4 cells incubated for 48 hrs by sulforhodamine B assay; details: MOLT-4, 48 h; outline: as §2
HT-29 = test: Growth inhibition of human HT-29 cells incubated for 48 hrs by sulforhodamine B assay; details: HT-29, 48 h; outline: as §2
OVCAR-8 = test: Growth inhibition of human OVCAR8 cells incubated for 48 hrs by sulforhodamine B assay; details: OVCAR-8, 48 h; outline: as §2
HCT-15 = test: Growth inhibition of human HCT15 cells incubated for 48 hrs by sulforhodamine B assay; details: HCT-15, 48 h; outline: as §2
HCT-116 = test: Growth inhibition of human HCT116 cells incubated for 48 hrs by sulforhodamine B assay; details: HCT-116, 48 h; outline: as §2
SK-MEL-28 = test: Growth inhibition of human SK-MEL-28 cells incubated for 48 hrs by sulforhodamine B assay; details: SK-MEL-28, 48 h; outline: as §2
MCF7 = test: Growth inhibition of human MCF7 cells incubated for 48 hrs by sulforhodamine B assay; details: MCF7, 48 h; outline: as §2
A498 = test: Growth inhibition of human A498 cells incubated for 48 hrs by sulforhodamine B assay; details: A498, 48 h; outline: as §2
NCI-H322M = test: Growth inhibition of human NCI-H322M cells incubated for 48 hrs by sulforhodamine B assay; outline: as §2
K562 = test: Growth inhibition of human K562 cells incubated for 48 hrs by sulforhodamine B assay; details: K562, 48 h; outline: as §2
SF-539 = test: Growth inhibition of human SF539 cells incubated for 48 hrs by sulforhodamine B assay; details: SF-539, 48 h; outline: as §2
NCI-H226 = test: Growth inhibition of human NCI-H226 cells incubated for 48 hrs by sulforhodamine B assay; details: NCI-H226, 48 h; outline: as §2
Malme-3M = test: Growth inhibition of human MALME-3M cells incubated for 48 hrs by sulforhodamine B assay; outline: as §2
NCI-H460 = test: Growth inhibition of human NCI-H460 cells incubated for 48 hrs by sulforhodamine B assay; details: NCI-H460, 48 h; outline: as §2
RXF 393 = test: Growth inhibition of human RXF393 cells incubated for 48 hrs by sulforhodamine B assay; details: RXF 393, 48 h; outline: as §2
NCI/ADR-RES = test: Growth inhibition of human NCI/ADR-RES cells incubated for 48 hrs by sulforhodamine B assay; outline: as §2
OVCAR-5 = test: Growth inhibition of human OVCAR5 cells incubated for 48 hrs by sulforhodamine B assay; details: OVCAR-5, 48 h; outline: as §2
SW-620 = test: Growth inhibition of human SW620 cells incubated for 48 hrs by sulforhodamine B assay; details: SW-620, 48 h; outline: as §1
SF-268 = test: Growth inhibition of human SF268 cells incubated for 48 hrs by sulforhodamine B assay; details: SF-268, 48 h; outline: as §2
UO-31 = test: Growth inhibition of human UO31 cells incubated for 48 hrs by sulforhodamine B assay; details: UO-31, 48 h; outline: as §1
SN12C = test: Growth inhibition of human SN12C cells incubated for 48 hrs by sulforhodamine B assay; outline: as §2
HCC 2998 = test: Growth inhibition of human HCC2998 cells incubated for 48 hrs by sulforhodamine B assay; details: HCC 2998, 48 h; outline: as §2
A549 = test: Growth inhibition of human A549/ATCC cells incubated for 48 hrs by sulforhodamine B assay; details: A549, 48 h; outline: as §2
UACC-62 = test: Growth inhibition of human UACC62 cells incubated for 48 hrs by sulforhodamine B assay; details: UACC-62, 48 h; outline: as §1
U-251 = test: Growth inhibition of human U251 cells incubated for 48 hrs by sulforhodamine B assay; details: U-251, 48 h; outline: as §1
SF-295 = test: Growth inhibition of human SF295 cells incubated for 48 hrs by sulforhodamine B assay; details: SF-295, 48 h; outline: as §2
LOX IMVI = test: Growth inhibition of human LOXIMVI cells incubated for 48 hrs by sulforhodamine B assay; outline: as §2
KM12 = test: Growth inhibition of human KM12 cells incubated for 48 hrs by sulforhodamine B assay; details: KM12, 48 h; outline: as §2
SNB-19 = test: Growth inhibition of human SNB19 cells incubated for 48 hrs by sulforhodamine B assay; details: SNB-19, 48 h; outline: as §1
RPMI-8226 = test: Growth inhibition of human RPMI8226 cells incubated for 48 hrs by sulforhodamine B assay; details: RPMI-8226, 48 h; outline: as §2
HOP-92 = test: Growth inhibition of human HOP92 cells incubated for 48 hrs by sulforhodamine B assay; details: HOP-92, 48 h; outline: as §2
[1] = Cytotoxicity against human M9-ENL1 cells assessed as reduction in cell viability by trypan blue staining-based assay
Outline: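 M9-ENL1 AML cells (MLL-ENL-transduced human blood cells) plated at 10^6 cells/mL in alpha-MEM with 5% human plasma, 20% FBS, SCF, IL-3, IL-7 and FLT3. Drug diluted from DMSO stock into PBS, final DMSO ≤0.5%. After 24 h exposure, dead cells assessed by trypan blue and by flow cytometry (Annexin V/PI or Annexin V/7-AAD). Viability normalized to vehicle; EC50 from dose-response curves; triplicate.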

SMILES	GI50 (UACC-257) [nM]	GI50 (NCI-H23) [nM]	GI50 (CCRF-CEM) [nM]	GI50 (SK-OV-3) [nM]	GI50 (HL-60(TB)) [nM]	GI50 (MOLT-4) [nM]	GI50 (HT-29) [nM]	GI50 (OVCAR-8) [nM]	GI50 (HCT-15) [nM]	GI50 (HCT-116) [nM]	GI50 (SK-MEL-28) [nM]	GI50 (MCF7) [nM]	GI50 (A498) [nM]	GI50 (NCI-H322M) [nM]	GI50 (K562) [nM]	GI50 (SF-539) [nM]	GI50 (NCI-H226) [nM]	GI50 (Malme-3M) [nM]	GI50 (NCI-H460) [nM]	GI50 (RXF 393) [nM]	also measured
C=C1C(=O)O[C@@H]2[C@H]3O[C@]3(C)CC/C=C(/COC(=O)c3cn(C)c4ccccc34)CC[C@@H]12	1320	1930	210	4330	1540	570	520	800	530	1020	1550	400	1590	3010	400	740	1480	1620	1730	580	GI50 (NCI/ADR-RES): 2150 nM; GI50 (OVCAR-5): 1560 nM; GI50 (SW-620): 300 nM; GI50 (SF-268): 1300 nM; GI50 (UO-31): 770 nM; GI50 (SN12C): 710 nM; GI50 (HCC 2998): 1810 nM; GI50 (A549): 1820 nM; GI50 (UACC-62): 1260 nM; GI50 (U-251): 1420 nM; GI50 (SF-295): 2410 nM; GI50 (LOX IMVI): 220 nM; GI50 (KM12): 1830 nM; GI50 (SNB-19): 1590 nM; GI50 (RPMI-8226): 210 nM; GI50 (HOP-92): 360 nM; EC50 [1]: 7200 nM
C=C1C(=O)O[C@@H]2C3O[C@]3(C)CC/C=C(\C)CC[C@@H]12 (stereo partly specified)	14400	20200	9160	54700	5710	14300	23500	17100	10200	10800	21000	16400	7040	21700	22600	18900	20500	13800	18800	12200	GI50 (NCI/ADR-RES): 15000 nM; GI50 (OVCAR-5): 34100 nM; GI50 (SW-620): 14500 nM; GI50 (SF-268): 25100 nM; GI50 (UO-31): 41900 nM; GI50 (SN12C): 22800 nM; GI50 (HCC 2998): 24100 nM; GI50 (A549): 91800 nM; GI50 (UACC-62): 16800 nM; GI50 (U-251): 41500 nM; GI50 (SF-295): 28900 nM; GI50 (LOX IMVI): 8240 nM; GI50 (KM12): 16200 nM; GI50 (SNB-19): 70900 nM; GI50 (RPMI-8226): 8200 nM; GI50 (HOP-92): 13500 nM; EC50 [1]: 5500 nM
C=C1C(=O)O[C@@H]2[C@H]3O[C@]3(C)CC/C=C(/COC(=O)c3cc4cc(Cl)ccc4[nH]3)CC[C@@H]12	1700	1630	390	10200	440	550	1330	1340	1000	700	1580	860	2650	4000	1140	1440	1800	1630	1720	1380	GI50 (NCI/ADR-RES): 1450 nM; GI50 (OVCAR-5): 1530 nM; GI50 (SW-620): 1400 nM; GI50 (SF-268): 1440 nM; GI50 (UO-31): 1210 nM; GI50 (SN12C): 1700 nM; GI50 (HCC 2998): 1400 nM; GI50 (A549): 1690 nM; GI50 (UACC-62): 1670 nM; GI50 (U-251): 1750 nM; GI50 (SF-295): 3180 nM; GI50 (LOX IMVI): 810 nM; GI50 (KM12): 2150 nM; GI50 (SNB-19): 2910 nM; GI50 (RPMI-8226): 810 nM; GI50 (HOP-92): 1250 nM; EC50 [1]: 3800 nM
